Calls of active or inactive are those of the source. No cut-off for these calls is given here.
Assays:
NCI-H460 [1] = assay: Cell cycle arrest in human NCI-H460 cells assessed as accumulation at S phase at IC50 after 20 hrs using propidium Iodide staining by flow cytometry in presence of 10% fetal calf serum; format: functional
Method in brief: (§1)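 NCI-H460 cells are seeded at 2 × 10⁵ per 35-mm dish in RPMI with 10% FCS. After 24 h they are serum-starved in 0.4% FCS for 2 days, then restimulated with 10% FCS with or without compound at 37 °C. Cells are trypsinized, fixed in 62% ethanol and stained 30 min in the dark (5 µg/mL propidium iodide, RNase, 1% NP-40).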

NCI-H460 [2] = assay: Selectivity ratio of IC50 for rat SMC to IC50 for human NCI-H460 cells
[3] = target: DNA topoisomerase 2-alpha (Homo sapiens) (UniProt P11388); assay: Inhibition of topoisomerase 2-mediated relaxation of supercoiled pRYG DNA at 0.1 uM after 10 mins using ethidium bromide staining by agarose gel electrophoresis
NCI-H460 [4] = assay: Cell cycle arrest in human NCI-H460 cells assessed as accumulation at sub-G0/G1 phase at IC50 after 20 hrs using propidium Iodide staining by flow cytometry in presence of 10% fetal calf serum; format: functional, cell-based
[5] = Cytotoxicity against RAOSMC after 3 days by cell counting analysis; settings: Rattus norvegicus, 72 h
Method in brief: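 Primary aortic SMCs from male Sprague–Dawley rats, passages 4–10, are seeded at 2 × 10⁵ per 35-mm dish in DMEM with 10% FCS. After 24 h they are arrested in 0.4% FCS for 72 h, then given 10% FCS plus compound (DMSO at most 1%) for 72 h at 37 °C. Cells are trypsinized and counted with a Coulter counter. IC50 is obtained by linear regression of log concentration versus logit.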

NCI-H460 [6] = assay: Cell cycle arrest in human NCI-H460 cells assessed as accumulation at G0/G1 phase at IC50 after 20 hrs using propidium Iodide staining by flow cytometry in presence of 10% fetal calf serum; format: functional; method in brief: as §1
NCI-H460 [7] = assay: Cytotoxicity against human NCI-H460 cells after 3 days by cell counting analysis; format: functional, cell-based; settings: NCI-H460, 72 h
Method in brief: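 NCI-H460 cells in RPMI-1640 with 10% FCS are seeded at 8 × 10⁴ per 35-mm dish and exposed to compound (DMSO at most 1%) 24 h later. Cells are harvested after 72 h, trypsinized and counted with a Coulter counter. IC50 is derived by linear regression of log concentration versus logit.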

Nucleic Acid = assay: Binding affinity to supercoiled pRYG DNA at 0.1 uM after 10 mins by agarose gel electrophoresis; format: nucleic-acid assay
NCI-H460 [8] = assay: Cell cycle arrest in human NCI-H460 cells assessed as accumulation at G2/M phase at IC50 after 20 hrs using propidium Iodide staining by flow cytometry in presence of 10% fetal calf serum; format: functional; method in brief: as §1
NCI-H460 [9] = assay: Antitumor activity against human NCI-H460 cells xenografted in athymic Swiss nude mouse assessed as tumor growth inhibition at 16.9 mg/kg, iv administered 2 days after tumor implantation for every 4th day for four times; format: functional, organism-based; design: dose 16.9 mg/kg
Method in brief: (§2)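 NCI-H460 tumor fragments are implanted s.c. in both flanks of athymic nude mice on day 0. Dosing is i.v. on days 2, 6, 10 and 14 (q4dx4) in 10% DMSO in water, with vehicle-only controls. Tumor diameters are measured twice weekly by caliper. Tumor weight in treated mice is compared with controls by unpaired two-tailed Student's t-test.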

NCI-H460 [10] = assay: Antitumor activity against human NCI-H460 cells xenografted in athymic Swiss nude mouse assessed as tumor growth inhibition at 10 mg/kg, iv administered 2 days after tumor implantation for every 4th day for four times; format: functional, organism-based; design: dose 10 mg/kg; method in brief: as §2
Mus musculus = assay: Toxicity in human […] cells xenografted in athymic Swiss nude mouse at 16.9 mg/kg, iv administered 2 days after tumor implantation for every 4th day for four times; format: organism-based; design: dose 16.9 mg/kg, route intravenous; settings: in vivo, 48 h

DNA topoisomerase 2-alpha (Homo sapiens), sequence (P11388 whole entry): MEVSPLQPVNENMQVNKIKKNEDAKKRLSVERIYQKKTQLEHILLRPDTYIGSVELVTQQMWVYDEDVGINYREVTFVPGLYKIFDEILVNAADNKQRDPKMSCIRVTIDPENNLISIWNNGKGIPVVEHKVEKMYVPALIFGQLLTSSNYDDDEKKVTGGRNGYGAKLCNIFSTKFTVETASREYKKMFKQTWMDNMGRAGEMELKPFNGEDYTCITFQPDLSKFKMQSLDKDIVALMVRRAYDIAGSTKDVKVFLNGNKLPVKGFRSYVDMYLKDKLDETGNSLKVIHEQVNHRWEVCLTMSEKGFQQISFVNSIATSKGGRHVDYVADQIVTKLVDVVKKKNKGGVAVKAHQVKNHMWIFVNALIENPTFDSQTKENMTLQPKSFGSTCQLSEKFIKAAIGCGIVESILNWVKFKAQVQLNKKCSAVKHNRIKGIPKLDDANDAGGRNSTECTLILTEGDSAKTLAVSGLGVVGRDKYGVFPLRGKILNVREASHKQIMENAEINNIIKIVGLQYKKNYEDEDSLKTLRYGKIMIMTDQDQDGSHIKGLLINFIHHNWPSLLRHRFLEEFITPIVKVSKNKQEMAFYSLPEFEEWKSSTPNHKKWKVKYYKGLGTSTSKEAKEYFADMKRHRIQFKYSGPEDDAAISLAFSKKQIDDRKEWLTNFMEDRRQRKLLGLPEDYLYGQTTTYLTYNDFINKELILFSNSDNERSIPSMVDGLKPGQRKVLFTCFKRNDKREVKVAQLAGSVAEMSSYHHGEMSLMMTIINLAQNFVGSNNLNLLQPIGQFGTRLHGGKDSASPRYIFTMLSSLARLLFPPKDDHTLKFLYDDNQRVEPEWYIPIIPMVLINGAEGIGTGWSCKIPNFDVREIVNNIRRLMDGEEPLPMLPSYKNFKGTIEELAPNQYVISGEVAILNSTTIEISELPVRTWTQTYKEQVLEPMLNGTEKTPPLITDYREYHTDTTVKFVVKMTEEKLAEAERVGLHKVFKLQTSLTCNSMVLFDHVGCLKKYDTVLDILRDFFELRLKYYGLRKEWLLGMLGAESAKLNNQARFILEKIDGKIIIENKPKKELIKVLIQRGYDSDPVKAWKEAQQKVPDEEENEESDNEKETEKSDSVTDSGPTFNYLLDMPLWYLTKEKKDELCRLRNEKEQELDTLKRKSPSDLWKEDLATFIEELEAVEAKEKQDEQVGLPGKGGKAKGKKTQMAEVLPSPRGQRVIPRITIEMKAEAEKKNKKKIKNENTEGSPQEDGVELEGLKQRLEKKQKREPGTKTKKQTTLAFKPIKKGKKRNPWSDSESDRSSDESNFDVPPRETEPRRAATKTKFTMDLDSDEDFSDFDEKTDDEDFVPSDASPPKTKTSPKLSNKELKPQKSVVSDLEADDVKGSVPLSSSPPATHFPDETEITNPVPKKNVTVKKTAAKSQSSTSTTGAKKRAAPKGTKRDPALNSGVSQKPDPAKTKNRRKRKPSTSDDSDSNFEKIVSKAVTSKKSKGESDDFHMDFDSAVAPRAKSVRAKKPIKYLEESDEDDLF

SMILES | IC50 [5] [µM] | IC50 (NCI-H460 [7]) [µM] | further results
O=C1c2cccc3cccc(c23)C(=O)N1CCNCCCNCCN1C(=O)c2cccc3cccc(c23)C1=O [ELINAFIDE] | 0.012 | 0.008 | Activity (NCI-H460 [1]): 13.44%; Ratio IC50 (NCI-H460 [2]): 1.5; inhibition [3]: Active; Activity (NCI-H460 [4]): inactive; Activity (NCI-H460 [6]): 68.4%; Activity (Nucleic Acid): Active; Activity (NCI-H460 [8]): 18.15%
O=C1C(c2cccs2)=C(c2cccs2)C(=O)N1CCCN1CCN(CCCN2C(=O)C(c3cccs3)=C(c3cccs3)C2=O)CC1 | > 30 | > 30 | 
Cn1cccc1C1=C(c2c[nH]c3ccccc23)C(=O)N(CCNCCCNCCN2C(=O)C(c3c[nH]c4ccccc34)=C(c3cccn3C)C2=O)C1=O | 16.5 | 3.9 | 
O=C1C(c2ccccc2)=C(c2ccccc2)C(=O)N1CCNCCCNCCN1C(=O)C(c2ccccc2)=C(c2ccccc2)C1=O | 0.62 | 1.2 | 
O=C1C(c2cccs2)=C(c2cccs2)C(=O)N1CCNCCCNCCN1C(=O)C(c2cccs2)=C(c2cccs2)C1=O | 1.3 | 4.3 | 
O=C1C(c2cccs2)=C(c2c[nH]c3ccccc23)C(=O)N1CCNCCCNCCN1C(=O)C(c2cccs2)=C(c2c[nH]c3ccccc23)C1=O | 4.7 | 4.2 | 
Cn1ccc2c3ccoc3c3c(c21)C(=O)N(CCNCCCNCCN1C(=O)c2c(c4c(ccn4C)c4ccoc24)C1=O)C3=O | 0.09 | 0.003 | Activity (NCI-H460 [1]): 10.56%; TGI (NCI-H460 [9]): Active; inhibition [3]: Active; Activity (NCI-H460 [4]): inactive; Activity (NCI-H460 [6]): 76.63%; TGI (NCI-H460 [10]): inactive; Activity (Nucleic Acid): Active; Activity (NCI-H460 [8]): 12.81%; Activity (Mus musculus): Non-toxic
O=C1C(c2ccccc2)=C(c2c[nH]c3ccccc23)C(=O)N1CCNCCCNCCN1C(=O)C(c2ccccc2)=C(c2c[nH]c3ccccc23)C1=O | 1 | 3.9 | 
O=C1c2c(c3ccccc3c3ccccc23)C(=O)N1CCNCCCNCCN1C(=O)c2c(c3ccccc3c3ccccc23)C1=O | 0.23 | 0.4 | 
O=C1c2c(c3sccc3c3ccoc23)C(=O)N1CCNCCCNCCN1C(=O)c2c(c3sccc3c3ccoc23)C1=O | > 30 | 0.07 | Ratio IC50 (NCI-H460 [2]): 500
Cn1cccc1C1=C(c2cccs2)C(=O)N(CCNCCCNCCN2C(=O)C(c3cccs3)=C(c3cccn3C)C2=O)C1=O | 1.8 | 3.4 | 
Cn1cccc1C1=C(c2ccco2)C(=O)N(CCNCCCNCCN2C(=O)C(c3ccco3)=C(c3cccn3C)C2=O)C1=O | 0.73 | 0.65 | 
O=C1C(c2ccco2)=C(c2cccs2)C(=O)N1CCNCCCNCCN1C(=O)C(c2ccco2)=C(c2cccs2)C1=O | 3.5 | 0.5 | 

— ChEMBL document CHEMBL1817653, “Synthesis, structural, and biological evaluation of bis-heteroarylmaleimides and bis-heterofused imides” (Bioorg Med Chem, 2011)
